# Results from ChEMBL document CHEMBL1287760, “Optimization of purine-nitrile TbcatB inhibitors for use in vivo and evaluation of efficacy in murine models” (Bioorg Med Chem, 2010).
# Tests used:
# [1] = Inhibition of Trypanosoma brucei cathepsin B expressed in Pichia pastoris
# [2] = test system: Trypanosoma brucei; experiment: Antitrypanosomal activity against Trypanosoma brucei after 48 hrs; format: functional, organism-based
# [3] = test system: HEK293; experiment: Cytotoxicity against human HEK293 cells after 72 hrs by alamar blue assay; format: cell-based; settings: hek293, 72 h
# [4] = test system: HepG2; experiment: Cytotoxicity against human HepG2 cells after 72 hrs by alamar blue assay; format: cell-based; settings: hepg2, 72 h
# [5] = test system: BJ; experiment: Cytotoxicity against human BJ cells after 72 hrs by alamar blue assay; format: cell-based
# [6] = test system: Raji; experiment: Cytotoxicity against human Raji cells after 72 hrs by alamar blue assay; format: cell-based
# [7] = Toxicity in human erythrocyte assessed as hemolysis at 10 uM after 5 hrs; format: cell-based; settings: erythrocytes, read-out: Activity
# Summary of the method: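 Human erythrocytes washed three times after spinning whole blood at 1000g for 5 min. Test compound at 10 µM final, 2% hematocrit. PBS negative control; 0.4% saponin dilution series as standard. After centrifugation, supernatant absorbance read at 414 nm and % hemolysis taken from the calibration curve. Triplicate.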
# [8] = Chemical stability in dimethyl sulfoxide at pH 3 after 14 days; format: physicochemical; settings: buffer, pH 3, 336 h
# Summary of the method: (§1)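 DMSO stability followed over 14 days for non-metabolic degradation.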
# [9] = Chemical stability in dimethyl sulfoxide at pH 5 after 14 days; format: physicochemical; settings: buffer, pH 5, 336 h; summary of the method: as §1
# [10] = Chemical stability in dimethyl sulfoxide at pH 7.4 after 14 days; format: physicochemical; settings: buffer, pH 7.4, 336 h; summary of the method: as §1
# [11] = Chemical stability in phosphate buffered saline at pH 3 after 14 days; format: physicochemical; settings: buffer, pH 3, 336 h
# Summary of the method: (§2)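 Stability in PBS (pH 3, 5 and 7.4) followed over 14 days for non-metabolic degradation.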
# [12] = Chemical stability in phosphate buffered saline at pH 5 after 14 days; format: physicochemical; settings: buffer, pH 5, 336 h; summary of the method: as §2
# [13] = Chemical stability in phosphate buffered saline at pH 7.4 after 14 days; format: physicochemical; settings: buffer, pH 7.4, 336 h; summary of the method: as §2
# [14] = Half life in CD1 mouse liver microsomes by UPLC-MS analysis; format: ADME, Microsome; settings: CD1, mouse, liver microsomes
# Summary of the method: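 CD-1 female mouse liver microsomes in 0.1 M potassium phosphate pH 7.4 with EDTA and NADPH-regenerating solutions, 37 °C, shaken. Samples at 0, 0.5, 1 and 2 h quenched with cold acetonitrile containing caffeine internal standard. UPLC–MS (SIR) read-out. Log peak-area ratio versus time gives slope; k = −2.303 × slope, t1/2 = 0.693/k.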
# [15] = Half life in CD1 mouse plasma by UPLC-MS analysis; format: ADME, cell-free
# Summary of the method: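 Half-life in mouse plasma measured at 37 °C.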
# [16] = Aqueous solubility of compound in deionized water; format: physicochemical
# Summary of the method: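 Aqueous solubility measured in deionized water.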
# [17] = test system: Mus musculus; experiment: Stability of the compound in po dosed mouse blood; format: ADME, organism-based; settings: in vivo
# Summary of the method: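 Oral gavage of compound suspensions to female Balb/c mice; blood sampled retro-orbitally at 1, 2 and 4 h (one sample per mouse) and by cardiac puncture at 48 h. Parent compound and metabolites measured by UPLC–MS; metabolite identity assigned by MS/MS against a synthesized standard.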
# [18] = Therapeutic index, ratio of EC50 for human cells to EC50 for Trypanosoma brucei; settings: human cells versus Trypanosoma brucei, read-out: Ratio EC50
# Summary of the method: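 Index = EC50 against the most sensitive mammalian line (HEK 293, Hep G2, BJ, Raji) divided by EC50 against T.b. brucei.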
EC50 [2] [µM],Stability [8],Stability [9],Stability [10],Stability [11],Stability [12],Stability [13],half-life [14] [h],half-life [15] [h],solubility [16] [µM],Stability [17],Structure (SMILES),IC50 [1] [µM],Activity [3],Activity [4],Activity [5],Activity [6],"hemolysis at 5 h, 10 µM [7] [%]",selectivity ratio [18]
> 25,–,–,–,–,–,–,–,–,–,–,N#Cc1nc(NCc2ccc(Cl)c(Cl)c2)c2ncn(CCC(=O)O)c2n1,2.6,–,–,–,–,–,–
0.27,Stable,Stable,Stable,Stable,Stable,Stable,0.43,25.7,1,Unstable,Cc1cccc(C)c1-c1cccc(CNc2nc(C#N)nc3c2ncn3CCCO)c1,–,Non-toxic,Non-toxic,Non-toxic,Non-toxic,1.1,> 20
0.5,–,–,–,–,–,–,0.74,247,0.7,–,CCCCn1cnc2c(NCc3ccc(Cl)c(Cl)c3)nc(C#N)nc21,–,–,–,–,–,0.9,> 20
